# Measured values published in ChEMBL document CHEMBL5104104, “Inhibition of N-type calcium ion channels by tricyclic antidepressants - experimental and theoretical justification for their use for neuropathic pain” (RSC Med Chem, 2022).
# Target: Voltage-dependent N-type calcium channel subunit alpha-1B (Homo sapiens, UniProt Q00975)
# Test: Inhibition of endogenous human CaV2.2 in human SH-SY5Y cells in presence of nifedipine by Calcium 4 dye based calcium influx fluorescence-imaging assay
# Type: cell-based
# How it was run: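 SH-SY5Y neuroblastoma cells with endogenous Cav2.2, seeded 48 h before assay and loaded with Calcium 4 dye in HEPES buffer pH 7.4 with 0.1% BSA and 10 µM nifedipine (30 min, 37 °C). Compound preincubated 300 s. Channels then opened with 90 mM KCl plus 5 mM CaCl2, fluorescence read 300 s more. 3-fold serial dilutions from 100 µM (1% DMSO). IC50 from concentration–response curves, mean ± SEM, n = 3–5.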
# Voltage-dependent N-type calcium channel subunit alpha-1B, sequence (Q00975 whole entry): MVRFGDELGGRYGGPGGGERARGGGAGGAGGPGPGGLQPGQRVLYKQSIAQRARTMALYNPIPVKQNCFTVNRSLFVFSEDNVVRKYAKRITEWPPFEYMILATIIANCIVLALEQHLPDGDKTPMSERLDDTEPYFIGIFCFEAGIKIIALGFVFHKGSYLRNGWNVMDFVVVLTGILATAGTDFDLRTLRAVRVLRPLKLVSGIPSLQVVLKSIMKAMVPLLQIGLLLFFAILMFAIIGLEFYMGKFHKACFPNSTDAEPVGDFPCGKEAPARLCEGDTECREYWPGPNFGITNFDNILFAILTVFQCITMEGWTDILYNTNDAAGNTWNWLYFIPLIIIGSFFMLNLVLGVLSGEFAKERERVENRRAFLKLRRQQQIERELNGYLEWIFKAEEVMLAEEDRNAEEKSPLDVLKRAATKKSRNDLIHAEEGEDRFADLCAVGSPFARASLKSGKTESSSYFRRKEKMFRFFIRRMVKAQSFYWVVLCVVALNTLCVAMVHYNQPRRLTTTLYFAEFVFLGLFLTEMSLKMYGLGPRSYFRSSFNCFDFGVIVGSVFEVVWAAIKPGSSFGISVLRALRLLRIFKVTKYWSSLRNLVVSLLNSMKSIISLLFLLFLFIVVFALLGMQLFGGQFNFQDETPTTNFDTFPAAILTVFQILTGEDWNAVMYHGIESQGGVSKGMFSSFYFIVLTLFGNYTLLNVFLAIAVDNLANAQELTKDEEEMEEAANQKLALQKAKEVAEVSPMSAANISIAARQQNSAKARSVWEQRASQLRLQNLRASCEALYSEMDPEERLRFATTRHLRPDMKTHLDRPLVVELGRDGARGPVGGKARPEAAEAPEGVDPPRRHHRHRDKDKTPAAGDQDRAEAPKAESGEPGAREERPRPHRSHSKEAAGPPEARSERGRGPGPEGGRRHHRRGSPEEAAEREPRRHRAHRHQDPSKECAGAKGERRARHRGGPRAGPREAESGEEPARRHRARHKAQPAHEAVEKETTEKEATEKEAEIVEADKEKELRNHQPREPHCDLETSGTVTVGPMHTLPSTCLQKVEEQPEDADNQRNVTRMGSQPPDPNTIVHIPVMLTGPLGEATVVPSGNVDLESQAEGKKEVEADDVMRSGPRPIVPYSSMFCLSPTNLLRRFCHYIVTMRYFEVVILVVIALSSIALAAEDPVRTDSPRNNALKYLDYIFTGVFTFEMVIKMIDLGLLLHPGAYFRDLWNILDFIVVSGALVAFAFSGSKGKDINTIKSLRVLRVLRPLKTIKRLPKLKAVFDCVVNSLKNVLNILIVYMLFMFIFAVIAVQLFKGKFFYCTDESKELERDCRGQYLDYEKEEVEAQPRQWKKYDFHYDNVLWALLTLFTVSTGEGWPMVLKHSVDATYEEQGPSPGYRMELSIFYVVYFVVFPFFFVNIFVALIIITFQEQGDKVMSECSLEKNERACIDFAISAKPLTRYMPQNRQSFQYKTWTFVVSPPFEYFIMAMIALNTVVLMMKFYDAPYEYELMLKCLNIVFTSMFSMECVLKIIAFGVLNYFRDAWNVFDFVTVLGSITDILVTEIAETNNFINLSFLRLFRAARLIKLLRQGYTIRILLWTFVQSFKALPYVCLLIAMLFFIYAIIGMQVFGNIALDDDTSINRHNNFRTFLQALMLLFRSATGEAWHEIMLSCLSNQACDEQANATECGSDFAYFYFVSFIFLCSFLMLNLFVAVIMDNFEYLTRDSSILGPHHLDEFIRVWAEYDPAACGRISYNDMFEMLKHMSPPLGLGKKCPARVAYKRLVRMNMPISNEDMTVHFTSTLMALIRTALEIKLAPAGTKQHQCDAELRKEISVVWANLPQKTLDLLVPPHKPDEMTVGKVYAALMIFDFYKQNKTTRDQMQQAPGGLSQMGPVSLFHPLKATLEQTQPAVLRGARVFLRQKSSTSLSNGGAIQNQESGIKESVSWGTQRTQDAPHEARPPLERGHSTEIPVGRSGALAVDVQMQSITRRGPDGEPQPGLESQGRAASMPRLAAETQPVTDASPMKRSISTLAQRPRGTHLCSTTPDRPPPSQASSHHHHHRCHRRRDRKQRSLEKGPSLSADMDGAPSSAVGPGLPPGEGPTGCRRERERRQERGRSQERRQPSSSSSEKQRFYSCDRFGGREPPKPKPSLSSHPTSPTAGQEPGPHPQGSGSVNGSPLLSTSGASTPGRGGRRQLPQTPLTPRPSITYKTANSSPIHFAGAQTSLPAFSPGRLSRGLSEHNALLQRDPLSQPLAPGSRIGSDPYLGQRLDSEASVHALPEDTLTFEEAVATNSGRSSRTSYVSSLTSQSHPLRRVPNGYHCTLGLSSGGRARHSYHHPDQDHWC
row,IC50,SMILES
1,14 µM,CNCCCC1c2ccccc2C=Cc2ccccc21 [PROTRIPTYLINE]
2,27 µM,Clc1ccc2c(c1)C(N1CCNCC1)=Nc1ccccc1O2 [AMOXAPINE]
3,18 µM,CC(CN1c2ccccc2Sc2ccccc21)N(C)C (stereo not drawn) [PROMETHAZINE]
4,18 µM,CN(C)CC/C=C1\c2ccccc2COc2ccccc21 [E-DOXEPIN]
5,10 µM,CNCCC=C1c2ccccc2CCc2ccccc21 [NORTRIPTYLINE]
6,11 µM,CNCCCN1c2ccccc2CCc2ccccc21 [DESIPRAMINE]
7,22 µM,CN(C)CCCN1c2ccccc2CCc2ccccc21 [IMIPRAMINE]
8,24 µM,OCCN1CCN(CCCN2c3ccccc3C=Cc3ccccc32)CC1 [OPIPRAMOL]
9,10 µM,CN(C)CCC=C1c2ccccc2C=Cc2ccccc21 [CYCLOBENZAPRINE]
10,9 µM,CN(C)CCCN1c2ccccc2CCc2ccc(Cl)cc21 [CLOMIPRAMINE]
11,11 µM,CC(CN(C)C)CN1c2ccccc2CCc2ccccc21 (stereo not drawn) [TRIMIPRAMINE]
12,10 µM,CNCCCC12CCC(c3ccccc31)c1ccccc12 [MAPROTILINE]

row,SMILES,IC50
1,CN(C)CCC=C1c2ccccc2CCc2ccccc21 [AMITRIPTYLINE],12 µM
